From ChEMBL document CHEMBL1146591, “New polyhydroxy sterols: proteasome inhibitors from a marine sponge Acanthodendrilla sp” (J Nat Prod, 2003) come the findings set out here.

As a reminder, the IC50 is the midpoint of a concentration-inhibition curve.

The test system of one assay is HeLa. In words: Cytotoxicity against human HeLa cells after 3 days by MTT assay. The assay is classed as functional, cell-based. To be noted: 72 h. The procedure, abridged:
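HeLa cells grown in DMEM with 10% fetal calf serum, penicillin and streptomycin, 37 °C, 5% CO2. Seeded at 3 × 10^3 cells/well, precultured 1 day, then given compounds at various concentrations for 3 days at 37 °C. MTT (0.2 mg/mL in medium) added for 4 h, then DMSO, and OD read at 570 nm.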
Background: Tetrazolium assays rely on reduction of a dye to a coloured formazan, in cell work by metabolically active cells.

For the next assay, the species on record is Rattus norvegicus. The assay is described as follows: Inhibition of chymotrypsin like activity of partially purified rat liver proteasome at 100 ug/mL. The format is subcellular. The procedure, abridged:
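Enzyme: proteasome-enriched pellet from rat liver (300 000g, 2 h). Preincubated with test material 10 min at 30 °C in 50 mM Tris-HCl pH 7.8, 1 mM DTT, 5 mM EDTA, 0.02% SDS. Then 0.05 mM Suc-LLVY-MCA added for 1 h at 30 °C. Stopped with 10% SDS and AMC fluorescence read (ex 380/em 460 nm).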

The nature of assay [1]: Inhibition of chymotrypsin like activity of partially purified rat liver proteasome. The format is subcellular. The procedure, abridged: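 Enzyme: proteasome-enriched pellet from rat liver homogenate (300 000g, 2 h). Preincubated with inhibitor 10 min at 30 °C in 50 mM Tris-HCl pH 7.8, 1 mM DTT, 5 mM EDTA, 0.02% SDS. Then 0.05 mM Suc-LLVY-MCA added, 1 h at 30 °C, stopped with 10% SDS, AMC fluorescence read (ex 380/em 460 nm). IC50 from duplicate measurements.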

Each structure is given as a SMILES string. In brackets after ≈: the same amount, converted by molar mass. Activity calls are given as the source filed them. The calls are words filed in the database; no cut-off is given here.

The molecule `C/C=C(\C[C@@H](O)[C@@H](C)[C@H]1CC[C@H]2C3=C[C@H](OC(C)=O)[C@H]4[C@@H](OC(C)=O)[C@@H](OC(C)=O)CC[C@]4(C)[C@H]3[C@H](O)C[C@]12C)C(C)C` [AGOSTEROL A3] yielded an IC50 with HeLa of 10 µg/mL (≈ 16.6 µM). In the assay filed under Rattus norvegicus, the result was inactive.

For the molecule `CC(=O)O[C@@H]1[C@@H]2[C@@H](OC(C)=O)C=C3[C@H]([C@H](O)C[C@]4(C)[C@@H]([C@H](C)[C@H](O)CCC(C)C)CC[C@@H]34)[C@@]2(C)CC[C@@H]1OC(C)=O` [AGOSTEROL A], the IC50 in the assay with HeLa was 25 µg/mL (≈ 43.3 µM); in assay [1], 50 µg/mL (≈ 86.7 µM).

In the case of `CC(=O)O[C@@H]1[C@@H]2[C@@H](OC(C)=O)C=C3[C@H](CC[C@]4(C)[C@@H]([C@@](C)(O)[C@H](O)CCC(C)C)CC[C@@H]34)[C@@]2(C)CC[C@@H]1O` [AGOSTEROL C2], the half-inhibitory concentration (IC50) was greater than 25 µg/mL in the assay on HeLa and 23 µg/mL (≈ 43 µM) in assay [1].

For `C=C(CC(O)C(C)(O)[C@H]1CC[C@H]2C3=C[C@H](OC(C)=O)[C@H]4[C@@H](OC(C)=O)[C@@H](O)CC[C@]4(C)[C@H]3CC[C@]12C)C(C)C` (stereo not given in full) [AGOSTEROL C7], the half-maximal inhibitory concentration (IC50) in the assay on HeLa was greater than 25 µg/mL; in assay [1] it was 20 µg/mL (≈ 36.6 µM).

As for `CC(=O)O[C@@H]1[C@@H]2[C@@H](OC(C)=O)C=C3[C@H](CC[C@]4(C)[C@@H]([C@H](C)[C@H](O)CCC(C)C)CC[C@@H]34)[C@@]2(C)CC[C@@H]1O` [AGOSTEROL C], the IC50 was 22 µg/mL (≈ 42.4 µM) in the assay with HeLa and 10 µg/mL (≈ 19.3 µM) in assay [1].

Consider `CC(=O)O[C@@H]1[C@@H]2[C@@H](OC(C)=O)C=C3[C@H](CC[C@]4(C)[C@@H]([C@@](C)(O)[C@H](O)CCC(C)C)CC[C@@H]34)[C@@]2(C)CC[C@@H]1OC(C)=O` [AGOSTEROL D2], for which the IC50 was 23 µg/mL (≈ 39.9 µM) with HeLa and 90 µg/mL (≈ 156 µM) in assay [1].

As to `C/C=C(\C[C@@H](O)[C@@H](C)[C@H]1CC[C@H]2C3=C[C@H](OC(C)=O)[C@H]4[C@@H](OC(C)=O)[C@@H](OC(C)=O)CC[C@]4(C)[C@@]3(O)CC[C@]12C)C(C)C` [AGOSTEROL E3], the 50% inhibitory concentration (IC50) in the assay with HeLa is 14 µg/mL (≈ 23.2 µM). Further, the result in the assay listed under Rattus norvegicus was inactive.

The molecule `CC(=O)O[C@@H]1[C@@H]2[C@@H](OC(C)=O)C=C3[C@@H]4CC[C@H]([C@H](C)[C@H](O)CCC(C)C)[C@@]4(C)CC[C@]3(O)[C@@]2(C)CC[C@@H]1OC(C)=O` [AGOSTEROL E] yielded an IC50 in the assay with HeLa of 25 µg/mL (≈ 43.3 µM). In addition, in the assay listed under Rattus norvegicus, the outcome was inactive.

As for `CC(=O)O[C@@H]1[C@@H]2[C@@H](OC(C)=O)C=C3[C@H]([C@H](O)C[C@]4(C)[C@@H]([C@H](C)[C@H](O)CCC(C)C)CC[C@@H]34)[C@@]2(C)CC[C@@H]1O` [AGOSTEROL F], the IC50 came out at 16 µg/mL (≈ 29.9 µM) in the assay with HeLa and 35 µg/mL (≈ 65.5 µM) in assay [1].

For `CC(=O)O[C@@H]1[C@@H]2[C@@H](OC(C)=O)C=C3[C@H]([C@H](OC(C)=O)C[C@]4(C)[C@@H]([C@H](C)[C@H](O)CCC(C)C)CC[C@@H]34)[C@@]2(C)CC[C@@H]1O` [AGOSTEROL G], the figures for the IC50 (in the assay on HeLa; in assay [1]) were 8.8 µg/mL (≈ 15.3 µM) and 100 µg/mL (≈ 173 µM), respectively.
